As a reminder, the IC50 is the midpoint of a concentration-inhibition curve. The inhibition is the change of the read-out against control, counted positive when it falls. Usually Ki stands for the dissociation constant of the complex between target and ligand, obtained from inhibition or displacement. Read a low Ki as tighter binding.

Experiment [1] addresses T1, Glutamine synthetase, chloroplastic (Zea mays, UniProt P25462).
T1 sequence (P25462 whole entry): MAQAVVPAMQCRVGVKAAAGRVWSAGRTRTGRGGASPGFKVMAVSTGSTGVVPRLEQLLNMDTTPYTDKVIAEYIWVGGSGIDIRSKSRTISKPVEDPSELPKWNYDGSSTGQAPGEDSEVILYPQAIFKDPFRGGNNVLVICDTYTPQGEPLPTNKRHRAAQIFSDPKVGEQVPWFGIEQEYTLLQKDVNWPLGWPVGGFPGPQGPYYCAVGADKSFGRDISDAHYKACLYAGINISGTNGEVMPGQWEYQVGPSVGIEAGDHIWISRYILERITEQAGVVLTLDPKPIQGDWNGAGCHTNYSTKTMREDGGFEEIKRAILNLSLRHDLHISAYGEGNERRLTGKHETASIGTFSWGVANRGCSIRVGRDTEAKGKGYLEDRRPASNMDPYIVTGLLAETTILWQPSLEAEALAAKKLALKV
Briefly: Inhibition of Zea mays cv. Jeff (maize) leaf glutamine synthetase using L-glutamate as substrate assessed as inorganic phosphate production after 20 min by malachite green assay relative to control. The essentials: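 GS purified from three-leaf-stage maize seedling leaves by ammonium sulfate, DEAE-Sephacel, Reactive Blue flow-through and Mono-Q steps. Inhibitor adjusted to pH 7.4 with KOH, 0.001–5 mM; IC50 by probit method.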

Experiment [2] has as its target T2, Glutamine synthetase, chloroplastic (Zea mays) (UniProt P25462).
T2 sequence (whole entry): T1 sequence (P25462 whole entry)
Briefly: Inhibition of Zea mays cv. Jeff (maize) leaf glutamine synthetase using L-glutamate as substrate assessed as inorganic phosphate production at 1 mM after 20 min by malachite green assay relative to control.

Experiment [3] addresses T1, Glutamine synthetase, chloroplastic. Put plainly: Un-competitive inhibition of Zea mays cv. Jeff (maize) leaf glutamine synthetase using ATP as substrate Lineweaver-Burk plot analysis. The essentials: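 With purified maize leaf GS in the biosynthetic assay (Pi by malachite green, 35 °C), ATP was varied at seven levels from 0.2 to 1 mM with L-glutamate fixed at 50 mM. Four inhibitor levels, 0.5- to 3-fold the I50, each at least in triplicate. Lineweaver–Burk plots were used, and Ki came from Dixon replots. Values are means ± SEM.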

Experiment [4] has the same target. Put plainly: Non-competitive inhibition of Zea mays cv. Jeff( maize) leaf glutamine synthetase using L-glutamate as substrate Lineweaver-Burk plot analysis.

Regarding `O=P(O)(O)C(Nc1cccc(Cl)c1Cl)P(=O)(O)O` [2,3-DICHLOROPHENYLAMINOMETHYLENEBISPHOSPHONIC ACID], in experiment [1], the IC50 was found to be 12.8 µM. In experiment [2], the inhibition was found to be 84.9%. As for `O=P(O)(O)C(O)c1c(Cl)cccc1Cl` (centres undefined), the inhibition in experiment [2] came out at 10.7%. Regarding `O=P(O)(O)C(O)c1cccc(Cl)c1` (centres undefined), the inhibition in experiment [2] was determined as 12.3%. For `Cc1cc(C)cc(NC(P(=O)(O)O)P(=O)(O)O)c1` [3,5-DIMETHYLPHENYLAMINOMETHYLENEBISPHOSPHONIC ACID], the Ki was determined as 55 µM in experiment [3] and 53 µM in experiment [4]. The concentration for half-maximal inhibition (IC50) in experiment [1] came to 56 µM. In addition, the inhibition in experiment [2] is 67.5%. `NC(c1cccc(F)c1)P(=O)(O)O` (centres undefined): the inhibition in experiment [2] came to 7.9%. `O=P(O)(O)C(O)c1ccccc1Cl` (centres undefined) [(2-CHLOROPHENYL)(HYDROXY)METHYLPHOSPHONIC ACID]: the IC50 in experiment [1] was 6610 µM. Besides, the inhibition in experiment [2] stood at 27%. The matching figures for `NC(c1ccccc1Br)P(=O)(O)O` (centres undefined) [AMINO(2-BROMOPHENYL)METHYLPHOSPHONIC ACID]: 4100 µM and 42.5%. `O=P(O)(O)C(Nc1c(Cl)cccc1Cl)P(=O)(O)O` [2,6-DICHLOROPHENYLAMINOMETHYLENEBISPHOSPHONIC ACID]: the IC50 in experiment [1] stood at 15 µM. The inhibition in experiment [2] was determined as 81.1%. Regarding `O=P(O)(O)C(Nc1ccc(Cl)cc1)P(=O)(O)O` [(4-CHLOROPHENYLAMINO)METHYLENEDIPHOSPHONIC ACID], the half-inhibitory concentration (IC50) in experiment [1] worked out at 21 µM. The inhibition in experiment [2] was 79.1%.

In the case of `NC(c1ccc(Cl)cc1Cl)P(=O)(O)O` (centres undefined) [AMINO(2,4-DICHLOROPHENYL)METHYLPHOSPHONIC ACID], the IC50 in experiment [1] stood at 2610 µM. Further, the inhibition in experiment [2] came out at 40.7%. `O=P(O)(O)C(O)c1ccc(Cl)c(Cl)c1` (centres undefined): the inhibition in experiment [2] worked out at 14.6%. In the case of `NC(c1ccccc1F)P(=O)(O)O` (centres undefined) [AMINO(2-FLUOROPHENYL)METHYLPHOSPHONIC ACID], the IC50 in experiment [1] was 10100 µM. Further, the inhibition in experiment [2] was found to be 26.7%.

As for `O=P(O)(O)C(O)c1ccc(Cl)cc1` (centres undefined), the inhibition in experiment [2] was 8.3%. With `O=P(O)(O)C(O)c1cccc(Cl)c1Cl` (centres undefined) [(2,3-DICHLOROPHENYL)(HYDROXY)METHYLPHOSPHONIC ACID], the 50% inhibitory concentration (IC50) in experiment [1] was determined as 1160 µM. In addition, in experiment [2], the inhibition turned out to be 47.2%. Turning to `O=P(O)(O)C(O)c1ccc(Cl)cc1Cl` (centres undefined) [(2,4-DICHLOROPHENYL)(HYDROXY)METHYLPHOSPHONIC ACID], the IC50 in experiment [1] worked out at 4830 µM. The inhibition in experiment [2] came out at 31.9%. Consider `O=P(O)(O)C(Nc1cc(Cl)cc(Cl)c1)P(=O)(O)O` [(3,5-DICHLOROPHENYLAMINO)METHYLENEDIPHOSPHONIC ACID], for which the Ki in experiment [3] turned out to be 6.4 µM; in experiment [4], 7.2 µM. Besides, in experiment [1], the IC50 worked out at 7.6 µM. For the same molecule, in experiment [2], the inhibition was determined as 86.3%. Turning to `NC(c1ccccc1Cl)P(=O)(O)O` (centres undefined) [AMINO(2-CHLOROPHENYL)METHYLPHOSPHONIC ACID], the IC50 in experiment [1] stood at 5810 µM. Also, the inhibition in experiment [2] stood at 36.3%. As for `O=P(O)(O)C(Nc1cc(Cl)ccc1Cl)P(=O)(O)O` [2,5-DICHLOROPHENYLAMINOMETHYLENEBISPHOSPHONIC ACID], in experiment [1], the half-maximal inhibitory concentration (IC50) amounted to 39.2 µM. The inhibition in experiment [2] is 79.1%.

On to `O=P(O)(O)C(Nc1ccc(Cl)cc1Cl)P(=O)(O)O` [2,4-DICHLOROPHENYLAMINOMETHYLENEBISPHOSPHONIC ACID], for which the half-inhibitory concentration (IC50) in experiment [1] worked out at 21.2 µM. Moreover, the inhibition in experiment [2] turned out to be 79.7%. In the case of `COc1cccc(C(N)P(=O)(O)O)c1OC` (centres undefined), the inhibition in experiment [2] is -1.2%. `NC(c1cccc(Cl)c1Cl)P(=O)(O)O` (centres undefined) [AMINO(2,3-DICHLOROPHENYL)METHYLPHOSPHONIC ACID]: the 50% inhibitory concentration (IC50) in experiment [1] worked out at 1050 µM. Also, in experiment [2], the inhibition is 47.7%.

As for `NC(c1ccccc1)P(=O)(O)O` (centres undefined), the inhibition in experiment [2] was found to be 13.6%. On the same count and under the same terms, next, `NC(c1cccc(Cl)c1)P(=O)(O)O` (centres undefined): 8.1%. As for `O=P(O)(O)C(Nc1ccc(Cl)c(Cl)c1)P(=O)(O)O` [3,4-DICHLOROPHENYLAMINOMETHYLENEBISPHOSPHONIC ACID], the IC50 in experiment [1] turned out to be 31.9 µM. Also, the inhibition in experiment [2] is 73.8%.

Values taken from ChEMBL document CHEMBL3044622, “Effectiveness and mode of action of phosphonate inhibitors of plant glutamine synthetase” (Pest Manag Sci, 2010).
